The values that follow come from ChEMBL document CHEMBL1136771, “Differential binding modes of diacylglycerol (DAG) and DAG lactones to protein kinase C (PK-C)” (J Med Chem, 2003).

The term logP denotes the decadic logarithm of the partition coefficient of the neutral form, usually between octanol and water.

The nature of this data set: Partition coefficient (logP). It is filed as physicochemical. To be noted: octanol/water. The gist of the method: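 Octanol/water log P was calculated, not measured, using a fragment-based atom/fragment-contribution estimation program applied to each ligand structure.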
The compound `CC(C)CC(=O)OCC1(CO)CC(=C(C(C)C)C(C)C)C(=O)O1` (stereo not given) displayed a lipophilicity (logP) of 3.2.
`CC(C)=C1CC(CO)(COC(=O)CC(C(C)C)C(C)C)OC1=O` (stereo not given) had a logP of 3.2.
Next, `CC(C)=CC(=O)O[C@@H](CO)COC(=O)CC(C(C)C)C(C)C`: 3.9; `CC(C)CC(=O)OC[C@H](CO)OC(=O)C=C(C(C)C)C(C)C`: 3.9; `CC(C)CC(=O)OCC1(CO)C/C(=C\CC(C(C)C)C(C)C)C(=O)O1` (stereo not given): 4.1.
Next, `CC(C)C/C=C1/CC(CO)(COC(=O)CC(C(C)C)C(C)C)OC1=O` (stereo not given): 4.1.
Take `CC(C)C(CC(=O)OC[C@H](CO)OC(=O)CC(C(C)C)C(C)C)C(C)C`: the lipophilicity (logP) was found to be 5.8.
Turning to `CC(C)CC(=O)OCC1(CO)C/C(=C/CC(C(C)C)C(C)C)C(=O)O1` (stereo not given), the logP is 4.1.
Consider `CC(C)C/C=C1\CC(CO)(COC(=O)CC(C(C)C)C(C)C)OC1=O` (stereo not given), for which the log partition coefficient (logP) was determined as 4.1.
Regarding `CC(C)C(=CC(=O)O[C@@H](CO)COC(=O)CC(C(C)C)C(C)C)C(C)C`, the log partition coefficient (logP) was 5.7.
